One series concerns the target Cannabinoid receptor 1 (Homo sapiens, UniProt P21554). The series can be described thus: Displacement of [3H]-CP-55,940 from human CB1 receptor expressed in CHO cell membranes. The method in brief:
(§1)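 Competition binding against [3H]-CP-55,940 on membranes from CHO cells stably expressing recombinant human CB1 or CB2. Between-day coefficient of variation is 0.24 for CB1 and 0.53 for CB2.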
For orientation: Displacement assays read how much labelled ligand stays bound in the presence of the test substance.

The target in series [1] is T1, Cannabinoid receptor 2 (Homo sapiens, UniProt P34972). The series can be described thus: Displacement of [3H]-CP-55,940 from human CB2 receptor expressed in CHO cell membranes. In short, it runs like this: as §1
T1 sequence (P34972 whole entry): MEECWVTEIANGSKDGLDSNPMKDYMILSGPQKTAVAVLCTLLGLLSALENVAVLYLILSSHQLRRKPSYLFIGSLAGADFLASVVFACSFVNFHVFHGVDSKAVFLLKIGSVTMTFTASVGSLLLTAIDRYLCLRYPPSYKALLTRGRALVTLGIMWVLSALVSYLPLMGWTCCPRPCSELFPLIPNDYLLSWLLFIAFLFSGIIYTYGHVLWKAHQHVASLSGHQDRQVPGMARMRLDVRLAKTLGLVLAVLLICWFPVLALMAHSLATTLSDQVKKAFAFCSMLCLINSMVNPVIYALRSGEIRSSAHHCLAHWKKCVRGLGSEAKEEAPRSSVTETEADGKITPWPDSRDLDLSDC
The species named for another series is Homo sapiens. In words: Selectivity ratio of Ki for human CB1 receptor to Ki for human CB2 receptor.
Series [2] has as its target T1, Cannabinoid receptor 2. In words: Agonist activity at human CB2 receptor expressed in CHO cells assessed as inhibition of forskolin-induced cAMP production. In kind it is functional, cell-based. The method in brief:
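Functional readout is inhibition of forskolin-evoked cAMP accumulation in CHO cells expressing human CB2. IC50 determined from more than four duplicate assay points. Between-day coefficient of variation is 0.63.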

Series [3] deals with T1, Cannabinoid receptor 2. The series can be described thus: Agonist activity at human CB2 receptor expressed in CHO cells assessed as inhibition of forskolin-induced cAMP production at 2 uM relative to control. In kind it is functional, cell-based. In short, it runs like this:
(§2)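 Forskolin-induced cAMP production measured in human CB2-expressing CHO cells. Emax is the maximum inhibition rate of cAMP production at the indicated concentration.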
(cAMP levels reflect the balance of adenylyl cyclase and phosphodiesterase activity.)

Series [4] is described as follows: Cmax in mouse at 30 mg/kg, po. In kind it is ADME, organism-based. Details: dose 30 mg/kg, route oral. Conditions: in vivo.
The test system of series [5] is Mus musculus. The series can be described thus: AUC in mouse at 30 mg/kg, po. Details: dose 30 mg/kg, route oral. Conditions: in vivo. It counts as ADME, organism-based, Plasma.
Series [6] in a line: Half life in mouse at 2 mg/kg, iv. The note with it: in vivo. In kind it is ADME, organism-based. Details: dose 2 mg/kg, route intravenous.
Series [7] addresses T1, Cannabinoid receptor 2. In words: Agonist activity at human CB2 receptor expressed in CHO cells assessed as inhibition of forskolin-induced cAMP production at 0.2 uM relative to control. In kind it is functional, cell-based. The method in brief:
as §2

For series [8], the system named is Mus musculus. In words: Toxicity in po dosed ICR mouse assessed as decrease in locomotor activity at 100 mg/kg, po. Conditions: in vivo. In kind it is organism-based. Details: dose 100 mg/kg, route oral.
Series [9] in a line: Volume of distribution at steady state in mouse at 2 mg/kg, iv. It counts as ADME, organism-based. Further details: dose 2 mg/kg, route intravenous. Conditions: in vivo, read-out: Vdss.
Series [10] deals with Cannabinoid receptor 2 (Mus musculus) (UniProt P47936). The series can be described thus: Displacement of [3H]-CP-55,940 from mouse spleen CB2 receptor expressed in CHO cell membranes.
Cannabinoid receptor 2 (Mus musculus), sequence (P47936 whole entry): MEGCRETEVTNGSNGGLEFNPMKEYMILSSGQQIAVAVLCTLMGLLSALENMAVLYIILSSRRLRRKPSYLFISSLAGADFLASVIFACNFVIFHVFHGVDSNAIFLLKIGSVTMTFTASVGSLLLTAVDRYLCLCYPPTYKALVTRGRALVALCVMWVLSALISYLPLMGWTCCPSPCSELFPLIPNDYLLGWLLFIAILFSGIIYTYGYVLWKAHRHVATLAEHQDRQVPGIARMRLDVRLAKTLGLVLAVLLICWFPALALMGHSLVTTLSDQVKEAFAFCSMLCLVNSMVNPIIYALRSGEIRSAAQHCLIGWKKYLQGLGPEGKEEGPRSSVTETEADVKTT
The test system of series [11] is Mus musculus. In words: Antipruritic activity in ICR mouse assessed as inhibition of compound 48/80-induced scratching-behavior at 100 mg/kg, po administered once before challenge relative to control. It counts as functional. In short, it runs like this: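 Female ICR mice had their backs clipped. Compound was given orally once (n = 6) in sesame oil or 0.5% methylcellulose. Scratching bouts at the site by hind paws were counted for 30 min. Result compared with the vehicle group by Dunnett's t-test (p<0.05).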

For series [12], the system named is Mus musculus. In words: Oral bioavailability in mouse at 30 mg/kg. Conditions: in vivo. In kind it is ADME, organism-based.
For series [13], the target named is T1, Cannabinoid receptor 2. In words: Agonist activity at human CB2 receptor expressed in CHO cells assessed as inhibition of forskolin-induced cAMP production at 0.02 uM relative to control. It counts as functional, cell-based. In short, it runs like this:
as §2

The nature of series [14]: Volume of distribution at steady state in mouse at 1 mg/kg, iv. It counts as ADME, organism-based. Details: dose 1 mg/kg, route intravenous. Conditions: in vivo, read-out: Vdss.
A short description of series [15]: Half life in mouse at 1 mg/kg, iv. In kind it is ADME, organism-based. Further details: dose 1 mg/kg, route intravenous. Conditions: in vivo.
A short description of series [16]: Total plasma clearance in mouse at 1 mg/kg, iv. It counts as ADME, organism-based. Details: dose 1 mg/kg, route intravenous.

Structures are written as SMILES. The source made the active and inactive calls.

Cannabinoid receptor 1, sequence (P21554 whole entry): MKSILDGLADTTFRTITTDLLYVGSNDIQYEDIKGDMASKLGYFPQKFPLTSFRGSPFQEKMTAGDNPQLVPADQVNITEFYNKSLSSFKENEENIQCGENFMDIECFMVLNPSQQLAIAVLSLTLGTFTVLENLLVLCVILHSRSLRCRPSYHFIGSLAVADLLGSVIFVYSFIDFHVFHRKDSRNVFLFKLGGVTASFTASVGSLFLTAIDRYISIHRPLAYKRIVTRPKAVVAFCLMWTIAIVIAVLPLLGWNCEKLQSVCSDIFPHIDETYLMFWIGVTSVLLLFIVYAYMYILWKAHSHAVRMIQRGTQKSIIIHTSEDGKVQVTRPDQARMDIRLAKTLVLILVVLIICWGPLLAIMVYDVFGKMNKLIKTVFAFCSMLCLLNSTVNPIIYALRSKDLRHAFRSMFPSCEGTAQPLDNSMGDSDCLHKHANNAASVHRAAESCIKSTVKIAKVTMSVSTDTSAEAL

Regarding `CCCCn1c(CC)c(C)cc(C(=O)NCc2ccccc2)c1=O`, the Ki (in general, the dissociation constant of the complex between target and ligand, obtained from inhibition or displacement) was 322 nM at Cannabinoid receptor 1 and 20 nM on Cannabinoid receptor 2 [1]. In addition, the Ratio Ki in the series listed under Homo sapiens worked out at 16.

For the compound `O=C(NCc1ccccc1)c1cc2c(n(CCCN3CCOCC3)c1=O)CCCCCC2`, on Cannabinoid receptor 2 [1], affinity was put at a Ki of 209 nM.

For the compound `CCCCn1c(C)c(C)cc(C(=O)NCc2ccccc2)c1=O`, the inhibition constant Ki stood at 606 nM on Cannabinoid receptor 1 and 66 nM at Cannabinoid receptor 2 [1].

Consider `CCCCn1c2c(cc(C(=O)NC(C)C)c1=O)CCCCCC2`, for which the IC50 (commonly the concentration that gives 50% inhibition) on Cannabinoid receptor 2 [2] came to 2.5 nM. In addition, the Emax (commonly the greatest response seen or fitted, relative to the assay's reference) at Cannabinoid receptor 2 [3] amounted to 92%. Also, the inhibitory constant (Ki) at Cannabinoid receptor 1 was found to be 591 nM; on Cannabinoid receptor 2 [1] it was 4 nM. Moreover, in the series filed under Homo sapiens, the Ratio Ki was 148.

As for `CCCCn1c2c(cc(C(=O)NCc3ccccc3)c1=O)CCC2`, the Emax at Cannabinoid receptor 2 [3] came to 83%. Besides, the figures for the inhibition constant (Ki) at Cannabinoid receptor 1 and on Cannabinoid receptor 2 [1] were 143 nM and 16 nM, respectively. In the series listed under Homo sapiens, the Ratio Ki amounted to 8.9.

As to `CC(C)CCn1c2c(cc(C(=O)NCc3ccccc3)c1=O)CCCCCC2`, the inhibitory constant (Ki) came to 9 nM at Cannabinoid receptor 1 and 0.9 nM at Cannabinoid receptor 2 [1]. Moreover, the Ratio Ki in the series filed under Homo sapiens came to 10.

`CCCCn1c2c(cc(C(=O)NCc3ccccc3)c1=O)CCCCCC2`: in [4], the Cmax (usually the highest concentration seen after dosing) turned out to be 168 ng/mL. The AUC (in general, the area under the concentration-time curve, a measure of exposure) with Mus musculus [5] was found to be 390 ng·h/mL. The half-life – broadly, the time needed for the level to fall by half in the phase considered – in [6] is 16.8 min. Further, the Emax on Cannabinoid receptor 2 [7] was found to be 100%. The Activity result in the series with Mus musculus [8] is “Non-toxic”. The Vd in series [9] is 2.29 L/kg. The outcome in [10] was Active. In addition, the inhibition in vivo (commonly how much of the control response was suppressed) at 100 mg/kg with Mus musculus [11] stood at 81%. Also, the Ratio Ki in the series filed under Homo sapiens is 593. The same compound yielded a F with Mus musculus [12] of 25%.

In the case of `CCCCn1c2c(cc(C(=O)NC3CCCCC3)c1=O)CCCCCC2`, the maximum response (Emax) on Cannabinoid receptor 2 [13] was 98%. The half-inhibitory concentration (IC50) on Cannabinoid receptor 2 [2] is under 0.2 nM. Besides, the Vd in series [14] worked out at 0.89 L/kg. Moreover, the outcome in series [10] was Active. Moreover, in series [15], the half-life was 18 min. Moreover, the clearance (usually the rate of elimination divided by the concentration) in [16] is 35 mL/min/kg. For the same compound, in the series filed under Homo sapiens, the Ratio Ki was 95.

For `CCCCn1c(C)c(C)cc(NS(=O)(=O)c2ccccc2)c1=O`, the Ki on Cannabinoid receptor 2 [1] was over 5000 nM.

Regarding `CCCCn1c2c(cc(C(=O)NC(C)(C)c3ccccc3)c1=O)CCCCCC2`, on Cannabinoid receptor 2 [2], the half-inhibitory concentration (IC50) worked out at 0.2 nM.

The compound `CCCCn1c(C)c(C)cc(NC(=O)Nc2ccccc2)c1=O` registered a Ki at Cannabinoid receptor 2 [1] of over 5000 nM.

On to `CCCCn1c2c(cc(C(=O)NC3CCN(C)CC3)c1=O)CCCCCC2`, for which, on Cannabinoid receptor 2 [1], the Ki was found to be 147 nM.

`CCCCn1c2c(cc(C(=O)NCc3ccccc3)c1=O)CCCC2`: the IC50 at Cannabinoid receptor 2 [2] stood at 17 nM. The maximal response (Emax) on Cannabinoid receptor 2 [3] is 76%. For the same compound, the inhibition constant (Ki) at Cannabinoid receptor 1 was determined as 746 nM; on Cannabinoid receptor 2 [1], 17 nM. Moreover, the Ratio Ki in the series listed under Homo sapiens worked out at 44.

At Cannabinoid receptor 2 [1], `CCCCn1c2c(cc(C(=O)NCc3ccccc3)c1=O)COCC2` registered an inhibitory constant (Ki) of 204 nM.

Turning to `CCCCn1c2c(cc(C(=O)NCCc3ccccc3)c1=O)CCCCCC2`, the Emax on Cannabinoid receptor 2 [7] worked out at 98%. The Ratio Ki in the series listed under Homo sapiens turned out to be 568.

In the case of `CCCCn1c2c(cc(C(N)=O)c1=O)CCCCCC2`, the values for the Ki on Cannabinoid receptor 1 and on Cannabinoid receptor 2 [1] were over 5000 nM and 40 nM, respectively. Moreover, the Ratio Ki in the series listed under Homo sapiens is over 125.

These data come from ChEMBL document CHEMBL2385064, “Selective CB2 agonists with anti-pruritic activity: discovery of potent and orally available bicyclic 2-pyridones” (Bioorg Med Chem, 2013).
